These results are taken from ChEMBL document CHEMBL1148356, “Synthesis and biological evaluation of 3-heterocyclyl-7,8,9,10-tetrahydro-(7,10-ethano)-1,2,4-triazolo[3,4-a]phthalazines and analogues as subtype-selective inverse agonists for the GABA(A)alpha5 benzodiazepine binding site” (J Med Chem, 2004).

A short description of data set [1]: Oral bioavailability in rat. The format is ADME, organism-based. The conditions noted are these: in vivo. In a few lines:
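Male SD rats with jugular cannulas were fasted overnight and dosed either by tail-vein IV bolus or orally (n = 3 per route). Serial jugular blood samples were taken up to 8 h. Plasma was frozen at −20 °C, protein-precipitated with acetonitrile containing internal standard, and quantified by LC-MS/MS.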

The target in data set [2] is T1, GABA-A receptor; alpha-5/beta-3/gamma-2 (Homo sapiens) (UniProt P18507+P28472+P31644). Put plainly: Percent maximum change in electrophysiological response in Xenopus oocytes expressing alpha-5-beta-3-gamma-2 GABA-A receptor. The format is functional, cell-based. The conditions noted are these: Oocyte. The method in brief: (§1)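 Two-electrode voltage clamp on Xenopus oocytes injected with human GABA-A subunit cDNAs, 24-72 h expression, perfused with modified Barth's medium at pH 7.5, clamped between -40 and -70 mV. The GABA EC20 was titrated against a 3 mM GABA maximum. […] Result is % change of control current, mean ± SE of ≥4 oocytes.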

The target of data set [3] is GABA A receptor alpha-4/beta-3/gamma-2 (Homo sapiens, UniProt P18507+P28472+P48169). Put plainly: Inhibition of [3H]-Ro-15-1788 binding to human alpha-4-beta-3-gamma-2 GABA-A receptor expressed in L(tk-) cells. The format is cell-based.
Data set [4] has as its target GABA-A receptor; alpha-2/beta-3/gamma-2 (Homo sapiens) (UniProt P18507+P28472+P47869). Put plainly: Percent maximum change in electrophysiological response in Xenopus oocytes expressing alpha-2-beta-3-gamma-2 GABA-A receptor. The format is functional, cell-based. The conditions noted are these: Oocyte. The method in brief: as §1
The target in data set [5] is GABA-A receptor; alpha-3/beta-3/gamma-2 (Homo sapiens) (UniProt P18507+P28472+P34903). Put plainly: Percent change in electrophysiological response in Xenopus oocytes expressing Alpha3-beta3-gamma2 GABA-A receptor. The conditions noted are these: Oocyte. The format is functional, cell-based. In a few lines: as §1
The target in data set [6] is T2, GABA-A receptor; alpha-1/beta-3/gamma-2 (Homo sapiens, UniProt P14867+P18507+P28472).
T2 sequence (P14867 whole entry): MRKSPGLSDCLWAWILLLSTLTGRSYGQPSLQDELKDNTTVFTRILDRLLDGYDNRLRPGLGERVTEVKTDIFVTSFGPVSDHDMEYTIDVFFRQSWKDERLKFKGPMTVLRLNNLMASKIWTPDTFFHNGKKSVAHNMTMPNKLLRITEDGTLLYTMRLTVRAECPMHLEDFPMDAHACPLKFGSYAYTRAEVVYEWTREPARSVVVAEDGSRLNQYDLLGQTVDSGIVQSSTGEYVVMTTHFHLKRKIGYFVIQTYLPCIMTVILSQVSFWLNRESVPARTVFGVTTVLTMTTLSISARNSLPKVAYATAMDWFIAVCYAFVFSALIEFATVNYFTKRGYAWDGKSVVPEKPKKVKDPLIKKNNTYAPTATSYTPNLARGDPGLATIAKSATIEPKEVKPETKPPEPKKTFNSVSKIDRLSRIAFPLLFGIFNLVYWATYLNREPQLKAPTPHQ
T2 sequence (P18507 whole entry): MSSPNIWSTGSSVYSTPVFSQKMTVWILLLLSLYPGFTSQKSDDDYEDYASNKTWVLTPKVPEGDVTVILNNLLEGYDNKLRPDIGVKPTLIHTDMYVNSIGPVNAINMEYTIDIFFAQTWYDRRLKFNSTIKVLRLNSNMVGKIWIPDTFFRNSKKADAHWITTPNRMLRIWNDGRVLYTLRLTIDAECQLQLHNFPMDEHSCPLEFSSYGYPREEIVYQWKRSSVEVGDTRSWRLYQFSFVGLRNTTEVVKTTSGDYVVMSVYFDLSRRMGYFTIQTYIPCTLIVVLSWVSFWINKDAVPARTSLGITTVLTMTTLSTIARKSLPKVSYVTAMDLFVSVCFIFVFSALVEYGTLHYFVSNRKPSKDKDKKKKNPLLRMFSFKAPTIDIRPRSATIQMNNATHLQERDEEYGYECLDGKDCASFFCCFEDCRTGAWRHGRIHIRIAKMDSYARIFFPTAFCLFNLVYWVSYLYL
T2 sequence (P28472 whole entry): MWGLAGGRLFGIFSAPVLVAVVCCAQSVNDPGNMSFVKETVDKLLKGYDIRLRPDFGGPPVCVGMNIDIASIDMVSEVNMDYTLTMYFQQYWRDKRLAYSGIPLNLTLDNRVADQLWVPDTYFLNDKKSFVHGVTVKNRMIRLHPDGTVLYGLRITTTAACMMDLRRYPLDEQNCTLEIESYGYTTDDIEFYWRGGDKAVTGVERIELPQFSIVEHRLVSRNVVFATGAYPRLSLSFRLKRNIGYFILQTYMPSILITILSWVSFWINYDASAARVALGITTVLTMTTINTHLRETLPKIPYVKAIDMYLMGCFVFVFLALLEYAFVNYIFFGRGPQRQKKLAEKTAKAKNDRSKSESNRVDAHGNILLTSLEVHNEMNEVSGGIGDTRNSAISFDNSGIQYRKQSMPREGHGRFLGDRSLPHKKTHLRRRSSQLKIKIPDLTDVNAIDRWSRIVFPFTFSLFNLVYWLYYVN
Put plainly: Binding affinity towards human alpha-1-beta-3-gamma-2 GABA-A receptor using [3H]Ro-151788 expressed in L(tk-) cells. The format is cell-based.

Data set [7] concerns the target T3, GABA-A receptor; alpha-5/beta-3/gamma-2 (Homo sapiens, UniProt P18507+P28472+P31644).
T3 sequence (P18507 whole entry): T2 sequence (P18507 whole entry)
T3 sequence (P28472 whole entry): T2 sequence (P28472 whole entry)
T3 sequence (P31644 whole entry): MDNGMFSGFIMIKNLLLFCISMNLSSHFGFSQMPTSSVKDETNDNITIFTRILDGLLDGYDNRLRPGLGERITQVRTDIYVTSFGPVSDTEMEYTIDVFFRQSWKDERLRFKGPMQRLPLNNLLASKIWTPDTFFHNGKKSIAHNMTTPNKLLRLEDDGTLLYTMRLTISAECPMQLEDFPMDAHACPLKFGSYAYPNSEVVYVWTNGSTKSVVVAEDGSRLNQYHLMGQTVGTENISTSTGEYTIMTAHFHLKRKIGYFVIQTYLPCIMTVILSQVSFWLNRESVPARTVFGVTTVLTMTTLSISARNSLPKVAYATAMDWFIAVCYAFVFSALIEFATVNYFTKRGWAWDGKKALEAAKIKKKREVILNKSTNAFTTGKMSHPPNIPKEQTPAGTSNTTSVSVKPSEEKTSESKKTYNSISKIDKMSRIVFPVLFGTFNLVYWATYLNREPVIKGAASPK
Put plainly: Binding affinity towards human alpha-5-beta-3-gamma-2 GABA-A receptor using [3H]Ro-151788 expressed in L(tk-) cells. The format is cell-based.

The target in data set [8] is T1, GABA-A receptor; alpha-5/beta-3/gamma-2 (Homo sapiens). Put plainly: Percent change in electrophysiological response in Xenopus oocytes expressing Alpha-5-beta-3-gamma-2 GABA-A receptor. The format is functional, cell-based. The conditions noted are these: Oocyte. In a few lines:
as §1

Data set [9] addresses GABA-A receptor; alpha-1/beta-3/gamma-2 (Homo sapiens) (UniProt P14867+P18507+P28472). Put plainly: Percent change in electrophysiological response in Xenopus oocytes expressing Alpha1-beta3-gamma2 GABA-A receptor. The format is functional, cell-based. The conditions noted are these: Oocyte. In a few lines: as §1

The structures appear in SMILES notation.

Sequence of GABA A receptor alpha-4/beta-3/gamma-2 (P48169 whole entry, one chain of several): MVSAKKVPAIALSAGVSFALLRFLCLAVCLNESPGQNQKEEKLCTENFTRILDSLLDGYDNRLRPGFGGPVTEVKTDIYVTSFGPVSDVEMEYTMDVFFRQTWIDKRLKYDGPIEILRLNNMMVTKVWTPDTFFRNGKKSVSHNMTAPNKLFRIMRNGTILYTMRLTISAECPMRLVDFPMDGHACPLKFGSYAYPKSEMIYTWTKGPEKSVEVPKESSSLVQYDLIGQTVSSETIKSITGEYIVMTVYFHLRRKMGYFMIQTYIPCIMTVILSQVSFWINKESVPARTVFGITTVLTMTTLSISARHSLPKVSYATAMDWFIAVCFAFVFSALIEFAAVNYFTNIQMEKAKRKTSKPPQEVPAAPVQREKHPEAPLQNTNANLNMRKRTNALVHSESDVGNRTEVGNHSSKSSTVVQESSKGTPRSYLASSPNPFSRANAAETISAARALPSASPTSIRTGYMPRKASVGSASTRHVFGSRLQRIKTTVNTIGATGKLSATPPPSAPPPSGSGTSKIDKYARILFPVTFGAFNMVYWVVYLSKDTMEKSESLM

Turning to `Cc1cc(-c2nnc3c4ccccc4c(OCc4ccccn4)nn23)no1`, in [1], the bioavailability came out at 41%. The Efficacy in data set [2] is -45%; in data set [4], -7%; in data set [5] it was -4%; in data set [8] it was -46%; in data set [9], -2%. Further, the inhibition constant Ki in data set [3] stood at 244 nM; in [6] it was 1.4 nM; in [7] it was 0.8 nM.
